Screening data as filed in PubChem.
Only some compounds are listed: those with a hit (about 1.7% of all), similar ones and a draw of the others.
SUMO1-SIM PPI: SUMO1-SIM interaction modulation; inhibition, % at 20 µM; P63165; 360,000 tested, 0.33% active; SUMO1 binding to a labelled peptide, TR-FRET, 1 h; in the data active = inhibition above about 37%
Target sequence (P63165 whole entry, looked up): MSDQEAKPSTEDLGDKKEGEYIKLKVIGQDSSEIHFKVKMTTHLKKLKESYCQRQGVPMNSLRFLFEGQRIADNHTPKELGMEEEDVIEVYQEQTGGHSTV
DNMT1 block: blocks human DNA methyltransferase DNMT1; DNMT1 molecular beacon, Hinp1I cleavage, fluorescence; inhibition (reported as % activation of signal), % at 10 µM; 360,000 tested, 0.83% active; in the data active = inhibition above about 50%
Scp-1 inhibitor: Scp-1 (human) phosphatase inhibition. Recombinant Scp1, phosphopeptide, malachite green phosphate absorbance. inhibition, % at 20 µM. 340,000 tested, 0.88% active;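 active = inhibition above about 50% at 20 µM, limit read from the data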;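 note: plate controls were DMSO wells with enzyme for no effect and wells lacking enzyme for full effect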
Target sequence (Q9GZU7 76-261 limits assumed): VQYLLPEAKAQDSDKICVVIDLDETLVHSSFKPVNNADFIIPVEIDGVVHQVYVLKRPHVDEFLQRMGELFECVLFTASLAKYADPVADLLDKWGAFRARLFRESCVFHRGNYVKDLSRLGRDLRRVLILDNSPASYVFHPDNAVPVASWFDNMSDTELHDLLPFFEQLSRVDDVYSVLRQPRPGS
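Assay system: SCP-1 catalytic fragment, aa 76-261 | Buffer or medium: Tris acetate buffer pH 5.5 with MgCl2 and Tween-20 | Compound: One concentration, 20 µM, with 1.0% DMSO | Also added: Phospho 17-mer peptide substrate | Signal: Absorbance at 630 nm | Incubation: 45 min enzyme reaction at room temperature | Measure: % inhibition of SCP-1 phosphate liberation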
LMPTP block: blocks human LMPTP phosphatase. P24666. recombinant LMPTP-A, OMFP fluorogenic substrate, fluorescence intensity. inhibition, % at 20 µM. 360,000 tested, 0.22% active;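 active = compounds that cut the enzyme signal by at least half of the control window in the single-dose screen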;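 note: plate controls were DMSO wells with enzyme plus substrate for no effect and substrate without enzyme for full effect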
Target sequence (P24666 whole entry, looked up): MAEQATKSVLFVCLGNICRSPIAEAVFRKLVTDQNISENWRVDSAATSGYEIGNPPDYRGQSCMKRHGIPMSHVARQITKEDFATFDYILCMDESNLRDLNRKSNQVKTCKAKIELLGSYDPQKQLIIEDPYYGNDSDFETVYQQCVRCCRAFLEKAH
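Test system: LMPTP-A phosphatase enzyme. Amount: LMPTP-A at 0.625 nM final in the reaction. Reagent: OMFP substrate, 400 µM final. Times: 50 min at room temperature. Signal: endpoint fluorescence intensity from OMFP dephosphorylation. Read-out basis: % inhibition. Benchmarks: no-enzyme and uninhibited controls.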
STEP inh: STEP (human) phosphatase inhibition. P54829. recombinant STEP, OMFP fluorogenic substrate, fluorescence. inhibition, % at 20 µM. 360,000 tested, 0.25% active. AID 588621;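 active = inhibition at 20 µM, scaled per plate between control wells, above about 37%, limit read from the data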;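 note: 0% = DMSO with enzyme and substrate and 100% = substrate only without enzyme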
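System: isolated STEP enzyme; schedule: 20 min enzyme reaction at room temperature, protected from light; medium: Bis-Tris buffer pH 6.0, 2.5 mM DTT, 0.005% Tween 20; signal: fluorescence, 480/540 nm; dosing: single compound dose of 20 µM, 1% DMSO final; also added: OMFP substrate, 25 µM final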
* = called active by the depositor; x = no result shown; ! = a repeat was not active.

SMILES	SUMO1-SIM PPI	DNMT1 block	Scp-1 inhibitor	LMPTP block	STEP inh
COc1cccc(C(c2nnnn2Cc2ccccc2)N2CCC3(CC2)C(=O)NCN3c2ccccc2)c1OC (stereo unspecified)	8.1	-11.0	x	5.6	3.3
COc1ccc(C(=O)O)cc1OC	5.6	-4.8	-4.0	-1.2	-20.7
C#CCOC(=O)C1=CCCN(C)C1	-5.6	-3.3	14.0	-1.1	0.2
CCn1nc(/C=C/c2ccccc2)nc2c(=O)n(C)c(=O)nc1-2	35.3	108.3*	-9.0	61.5*	69.2*
CC(C)OC(=O)c1c(N)n(CC2CCCO2)c2nc3ccccc3nc12 (stereo unspecified)	42.1*	-15.6	-9.3	2.5	2.5
Nc1ccc(CC2=NCCN2)cc1	-7.7	56.9*	-18.1	-3.8	0.2
CC[n+]1c(/C=C/C=C/c2ccc(N(C)C)cc2)sc2ccccc21	-59.4	-20.3	-6.9	90.5*	20.8
CN(C)C(=O)OCc1n(C)cc[n+]1C	11.4	1.7	-6.5	-1.0	-1.7
CC(C)COC(=O)c1ccccc1C(=O)OCC(C)C	2.6	-3.3	-10.0	1.5	1.0
Cc1ccc(N2C(=O)/C(=C/c3ccc(CN(CCC#N)S(C)(=O)=O)o3)C(=O)NC2=S)cc1	39.5*	110.2*	43.4	6.3	18.6
C[C@H]1OC[C@@H](C[N+](C)(C)C)O1	0.8	-28.7	101.3*	-2.8	1.4
Cc1ccccc1NC(=NCCCN1CC1)Nc1ccccc1C	34.3*	-99.8	14.6	21.2	7.8
C[C@@H]1CN([C@H](C)CO)C(=O)CCCn2nncc2CO[C@@H]1CN(C)C(=O)Oc1ccc2ccccc2c1	2.9	4.6	x	-1.2	0.0
CC1OC(C[N+](C)(C)C)CC1O (stereo unspecified)	5.3	-0.1	-0.7	-0.7	-2.1
O=C(O)c1cc[c]([Hg][Cl])cc1	-0.5	28.8	95.8*	-1.4	-2.8
CS(=O)(=O)c1ccc(C2=C(CNC(=O)c3cccs3)[C@H]3CC[C@@H](C2)N3CCOc2ccccc2)cc1	0.7	3.1	x	-1.4	-2.6
O=C(Cc1cc(=O)oc2cc(O)ccc12)NN=Cc1ccc(N(CCCl)CCCl)cc1	92.4*	-3.2	-1.0	1.8	-3.2
Cc1sc2ccccc2c1CC1=NCCN1	-25.5	3.8	-1.2	-0.4	0.7
CC(C)CCOC(=O)c1c(N)n(CC2CCCO2)c2nc3ccccc3nc12 (stereo unspecified)	36.3	32.7	2.7	6.1	5.4
Cc1[nH]nc2ccc(-c3cncc(OC[C@@H](N)Cc4c[nH]c5ccccc45)c3)cc12	-13.3	-8.7	4.1	-0.9	3.2
Cc1ccc(/C=C2\C(=O)NC(=S)N(c3ccc(F)cc3)C2=O)o1	10.7	35.1	28.6	0.1	-0.1
C[CH2][Hg][S]c1ccccc1C(=O)O	9.8	26.1	101.3*	2.2	2.1
c1ccc2c(c1)[IH]c1ccccc1-2	-0.9	53.0*	7.6	12.2	1.0
CCOC(=O)c1cccc(C2=C(CNC(=O)c3ccc([N+](=O)[O-])cc3)[C@H]3CC[C@@H](C2)N3Cc2ccccc2)c1	-28.3	1.9	x	-1.2	1.9
NC(N)=Nc1ccc2[nH]c3c(c2c1)C[C@@]1(O)[C@H]2Cc4ccc(O)c5c4[C@@]1(CCN2CC1CC1)[C@H]3O5	0.0	26.6	98.5*	11.7	-1.9
SMILES	SUMO1-SIM PPI	DNMT1 block	Scp-1 inhibitor	LMPTP block	STEP inh
C[C@@H]1CN([C@H](C)CO)C(=O)CCCn2nncc2CO[C@H]1CN(C)C(=O)Oc1ccc2ccccc2c1	0.6	4.8	x	-1.6	0.0
COC(=O)C1=C(c2cccc(C#N)c2)C[C@@H]2CC[C@H]1N2C(=O)NCc1ccco1	-1.2	-0.4	-0.2	-0.8	2.4
CC(C)NC1C2CCC(CC2)C1(O)c1ccc(Cl)c(Cl)c1 (stereo unspecified)	0.7	3.8	x	-1.2	-4.8
CCn1nc(-c2cccs2)nc2c(=O)n(C)c(=O)nc1-2	24.4	118.7*	-6.9	63.1*	65.1*
COc1ccc(-n2c(/C=C/c3ccc(O)cc3)nc3ccccc3c2=O)cc1	-18.7	-0.8	-2.2	3.0	-2.1
CN1C(=O)C[N+]([O-])=C(c2ccccc2)c2cc(Cl)ccc21	-6.5	3.7	13.2	-1.8	0.7
COc1ccc(CN2C(=O)NC(=O)/C(=C/c3ccc([N+](=O)[O-])s3)C2=O)cc1	64.8*	50.8*	14.1	34.5	8.7
Cc1ccccc1NC(=O)c1cc(-c2ccccc2)n(CCCN2CCOCC2)c1C	2.6	2.0	-9.8	-3.0	3.2
CC[n+]1c(-c2ccccc2)c2cc(N)ccc2c2ccc(N)cc21	-61.0	2.2	4.7	72.0*	2.2
CN(C)c1ccc(/C=C/c2cc[n+](C)c3ccccc23)cc1	-44.3	8.7	12.1	54.7*!	16.3
CN(C)[C@@H]1C(=O)C(C(N)=O)=C(O)[C@@]2(O)C(=O)C3=C(O)c4c(O)ccc(Cl)c4[C@@](C)(O)[C@H]3C[C@@H]12	-2.8	9.9	12.2	5.2	3.2
CCOC(=O)[C@]12Cc3cc(C)ccc3[C@H]1N(C(C)C)C(=O)c1ccccc12	2.4	x	x	2.1	x
CC1C(=O)OC2CCN3CC4OC4(COC(=O)C(C)(O)C1(C)O)C23 (stereo unspecified)	4.2	-3.5	-0.3	-0.6	-4.3
c1ccc2c(c1)-c1cccc3cccc-2c13	3.2	-5.4	-12.8	1.9	1.9
CN(C)[C@@H]1C(=O)C(C(N)=O)=C(O)[C@@]2(O)C(=O)C3=C(O)c4c(O)cccc4[C@@](C)(O)[C@H]3[C@H](O)[C@@H]12	70.4*	97.1*	64.6*	65.6*	34.2
Cc1cc(C(C#N)c2ccc(Cl)cc2)c(Cl)cc1NC(=O)c1cc(I)cc(I)c1O (stereo unspecified)	50.9*	74.1*	8.9	6.4	9.6
O=C1NC(=O)N(Cc2ccc(F)cc2)C(=O)/C1=C\c1ccc([N+](=O)[O-])s1	57.9*	48.8	5.3	26.9	6.4
O=C1NCN(c2ccccc2)C12CCN(C(c1ccccc1OC(F)(F)F)c1nnnn1-c1ccc3c(c1)OCCO3)CC2 (stereo unspecified)	-1.5	-30.4	x	4.4	1.5
CN(C)[C@@H]1C(=O)C(C(N)=O)=C(O)[C@@]2(O)C(=O)C3=C(O)c4c(O)cccc4[C@@](C)(O)C3C[C@@H]12 (stereo partly specified)	37.3*	84.4*	1.3	41.0	9.5
COC(=O)C1=COC(C)C2CN3CCc4c([nH]c5cc(OC)ccc45)C3CC12 (stereo unspecified)	-6.6	23.2	x	4.2	-2.1
C[C@@H]1CN([C@@H](C)CO)C(=O)CCCn2nncc2CO[C@@H]1CN(C)C(=O)Oc1cccc2ccccc12	-0.4	0.4	x	-1.2	-0.5
